# Key:
# [1] = target: Recombinant TryR from T. brucei (Trypanosoma brucei brucei, UniProt P39051); experiment: DTNB-coupled colourimetric TryR screening/potency assay; format: biochemical
# TryR = TryR (Trypanosoma brucei brucei, UniProt P39051); experiment: Mode of inhibition studies on TryR; format: biochemical; details: for Inhibitor constants Ki′: T[S]2 varied, mixed inhibition, second constant; for Mode of inhibiton: TryR, global nonlinear fit of 1/v vs 1/[S] data
# In short: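 TryR with 150 μm NADPH, 50 μm DTNB, 20 mU/mL enzyme in 40 mm HEPES, 1 mm EDTA, pH 7.4. Three test-compound levels plus an inhibitor-free row. Started with T[S]2 over 12 points, 500 to 5.8 μm. NADPH was also varied at fixed T[S]2. Rates from linear A412 rise, inspected as 1/v vs 1/[S], then globally fitted to competitive, mixed or uncompetitive equations.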
# [2] = target: T1, human glutathione reductase (Homo sapiens, UniProt P00390); experiment: Glutathione reductase; format: biochemical
# T1 sequence (P00390 44-522): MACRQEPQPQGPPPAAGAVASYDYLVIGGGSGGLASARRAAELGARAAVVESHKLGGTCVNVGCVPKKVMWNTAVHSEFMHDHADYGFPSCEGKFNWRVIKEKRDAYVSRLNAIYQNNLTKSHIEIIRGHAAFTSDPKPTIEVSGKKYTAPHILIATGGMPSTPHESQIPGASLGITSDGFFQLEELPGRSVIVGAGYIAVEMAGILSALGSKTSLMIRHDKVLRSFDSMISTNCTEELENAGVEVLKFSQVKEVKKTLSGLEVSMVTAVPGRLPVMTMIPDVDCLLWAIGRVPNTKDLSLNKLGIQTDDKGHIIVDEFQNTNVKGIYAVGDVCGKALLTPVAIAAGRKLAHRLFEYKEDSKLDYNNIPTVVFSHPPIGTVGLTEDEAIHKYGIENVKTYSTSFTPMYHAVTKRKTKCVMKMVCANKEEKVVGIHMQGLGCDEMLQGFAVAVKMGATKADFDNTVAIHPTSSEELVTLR
# [3] = system: bloodstream form T. brucei brucei single marker; experiment: Trypanosome growth assay; format: cell-based; details: Trypanosoma brucei, 73 h, read-out: EC50 Parasite
# In short: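 Bloodstream-form T. b. brucei single marker in HMI9-T with 10% FCS, 2000 cells/well, added to plates pre-stamped with test compound; media-only column as blank. Ten points from 15 μm to 0.5 nm or 50 μm to 2 nm; final DMSO 0.5%. Incubated 69 h at 37°C, 5% CO2, then resazurin (final 50 μm) for 4 h; fluorescence at ex 528/em 590 nm.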
# Chain of TryR (P39051 whole entry): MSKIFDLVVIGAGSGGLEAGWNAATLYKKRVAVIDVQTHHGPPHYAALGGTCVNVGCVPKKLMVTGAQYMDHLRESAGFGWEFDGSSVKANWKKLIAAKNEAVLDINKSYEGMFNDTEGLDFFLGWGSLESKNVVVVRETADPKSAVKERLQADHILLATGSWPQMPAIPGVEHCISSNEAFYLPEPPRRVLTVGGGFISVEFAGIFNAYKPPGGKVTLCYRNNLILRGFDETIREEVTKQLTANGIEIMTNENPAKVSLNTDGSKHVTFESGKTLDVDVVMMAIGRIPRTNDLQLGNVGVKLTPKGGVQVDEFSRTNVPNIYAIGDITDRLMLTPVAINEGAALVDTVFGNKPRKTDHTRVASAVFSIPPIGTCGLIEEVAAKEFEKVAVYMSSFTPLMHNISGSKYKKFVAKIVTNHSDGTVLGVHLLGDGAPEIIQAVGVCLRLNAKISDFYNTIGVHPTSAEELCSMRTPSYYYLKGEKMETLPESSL
# Chain of Recombinant TryR from T. brucei (P39051 whole entry): as above
SMILES,IC50 [1] [µM],Ki (TryR) [µM],Inhibitor constants Ki′ (TryR) [µM],Mode of inhibiton (TryR),IC50 [2] [µM],EC50 [3] [µM]
"Cc1ccc(-c2cc(C(=O)NCCN(C)C)c3cc(Br)ccc3n2)o1 [Compound 1, 6-Bromo-N-(2-(dimethylamino)ethyl)-2-(5-methylfuran-2-yl)quinoline-4-carboxamide]",1.7,1.6 ± 0.2,3.2 ± 0.3,linear mixed,> 100,10.3
"CNCCNC(=O)c1cc(-c2ccc(C)o2)nc2ccc(Br)cc12 [Compound 2, 6-Bromo-N-(2-(methylamino)ethyl)-2-(5-methylfuran-2-yl)quinoline-4-carboxamide]",1.1,,,,,6
"Cc1ccc(-c2cc(C(=O)NCC[N+](C)(C)C)c3cc(Br)ccc3n2)o1 [Compound 3, 6-Bromo-N,N,N-trimethyl-2-(2-(5-methylfuran-2-yl)quinoline-4-carboxamido)ethanaminium iodide]",1.2,,,,,> 50
"Cc1ccc(-c2cc(C(=O)NCCN3CCOCC3)c3cc(Br)ccc3n2)o1 [Compound 4, 6-Bromo-2-(5-methylfuran-2-yl)-N-(2-morpholinoethyl)quinoline-4-carboxamide]",4.2,3 ± 0.2,4.3 ± 0.3,linear mixed,74.2,25.6
"Cc1ccc(-c2cc(C(=O)NCc3ccccn3)c3cc(Br)ccc3n2)o1 [Compound 5, 6-Bromo-2-(5-methylfuran-2-yl)-N-(pyridin-2-ylmethyl)quinoline-4-carboxamide]",4.7,2 ± 0.1,3.0 ± 0.2,linear mixed,33.4,18.7
"Cc1ccc(-c2cc(C(=O)NCCN(C)C)c3cc(Cl)ccc3n2)o1 [Compound 8, 6-Chloro-N-(2-(dimethylamino)ethyl)-2-(5-methylfuran-2-yl)quinoline-4-carboxamide]",3.1,,,,,
"Cc1ccc(-c2cc(C(=O)NCCN(C)C)c3ccc(Br)cc3n2)o1 [Compound 9, 7-Bromo-N-(2-(dimethylamino)ethyl)-2-(5-methylfuran-2-yl)quinoline-4-carboxamide]",5.7,,,,,
"Cc1ccc(-c2cc(C(=O)NCCN(C)C)c3cccc(Br)c3n2)o1 [Compound 10, 8-Bromo-N-(2-(dimethylamino)ethyl)-2-(5-methylfuran-2-yl)quinoline-4-carboxamide]",5.8,,,,,19.2
"Cc1ccc(-c2cc(C(=O)NCc3ccccn3)c3ccccc3n2)o1 [Compound 11, 2-(5-Methylfuran-2-yl)-N-(pyridin-2-ylmethyl)quinoline-4-carboxamide]",12.1,,,,,
"Cc1ccc(-c2cc(C(=O)NCCN(C)C)c3ccccc3n2)o1 [Compound 12, N-(2-(Dimethylamino)ethyl)-2-(5-methylfuran-2-yl)quinoline-4-carboxamide]",14.4,,,,,32.1
"Cc1ccc(-c2cc(C(=O)NCc3ccccc3)c3cc(Br)ccc3n2)o1 [Compound 15, N-Benzyl-6-bromo-2-(5-methylfuran-2-yl)quinoline-4-carboxamide]",> 100,,,,,
"CN(C)CCNC(=O)c1cc(-c2ccco2)nc2ccc(Br)cc12 [Compound 20, 6-Bromo-N-(2-(dimethylamino)ethyl)-2-(furan-2-yl)quinoline-4-carboxamide]",32.4,,,,,
"Cc1ccc(-c2cc(C(=O)NCCN(C)C)c3cc(Br)ccc3n2)s1 [Compound 22, 6-Bromo-N-(2-(dimethylamino)ethyl)-2-(5-methylthiophen-2-yl)quinoline-4-carboxamide]",> 100,,,,,
"Cc1ccc(-c2cc(C(=O)NCCc3ccccc3)c3cc(Br)ccc3n2)o1 [Compound 25, 6-bromo-2-(5-methylfuran-2-yl)-N-phenethylquinoline-4-carboxamide]",> 100,,,,,
"Cc1ccc(-c2cc(C(=O)NCCN(C)C)c3cc(F)ccc3n2)o1 [Compound 26, N-(2-(dimethylamino)ethyl)-6-fluoro-2-(5-methylfuran-2-yl)quinoline-4-carboxamide]",> 100,,,,,

# Reference: PMC2855869 (Chemmedchem, 2009)
